According to ChEMBL document CHEMBL3351600, “Sulfur, selenium and tellurium pseudopeptides: synthesis and biological evaluation” (Bioorg Med Chem, 2014):
pIC50: −log10 of the molar value. Activity calls are given as the source filed them. No cut-off for these calls is given here.

Key:
MCF7 [1] = assay: Cytotoxicity against human MCF7 cells assessed as cell viability after 24 hrs incubation by MTT assay; format: functional, cell-based; conditions: MCF7, 24 h
Outline: (§1)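 Cell lines came from DSMZ; primary human fibroblasts served as non-cancer controls. Cells were grown in medium with 10% FCS, seeded at 50,000 cells/ml, and grown 2 days at 37 °C, 10% CO2. Serial dilutions were then added for 24 h. MTT (final 0.5 mg/ml) was added for 2 h. Formazan was pelleted, PBS-washed, dissolved in isopropanol/0.4% HCl and read at 590 nm. Two parallel experiments were run. IC50 was taken as the concentration giving 50% of untreated-control absorbance.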

A-431 [2] = assay: Cytotoxicity against human A431 cells assessed as cell viability after 24 hrs incubation by MTT assay; format: functional, cell-based; conditions: A-431, 24 h; outline: as §1
[3] = Cytotoxicity against human fibroblasts assessed as cell viability after 24 hrs incubation by MTT assay; format: cell-based; conditions: Fibroblast; outline: as §1
[4] = Octanol-water partition coefficient, log P of the compound by HPLC analysis; format: physicochemical
Outline: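 Lipophilicity was measured by reversed-phase HPLC on a Nucleosil C18 column with isocratic water/methanol (3:1) at 0.5 ml/min and UV detection at 230 and 245 nm. Dead time was set with thiourea (t0 0.728 min). Retention factor was k = (tR − t0)/t0, and log P came from a calibration against at least six reference compounds.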

MCF7 [5] = assay: Cell cycle arrest in human MCF7 cells assessed as accumulation at G0/G1 phase after 30 mins by propidium iodide staining-based flow cytometric analysis; format: functional
Outline: (§2)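 MCF-7 cells (10^6) were treated with compounds for 24 h alongside a methanol vehicle control. They were fixed in cold 70% methanol at 4 °C for one day, washed in PBS and permeabilised with 0.1% saponin in PBS. They were then stained with propidium iodide plus RNase (1 mg/ml) for 30 min, and DNA-content distribution was read by FACScan flow cytometry.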

MCF7 [6] = assay: Cell cycle arrest in human MCF7 cells assessed as accumulation at S phase […] by propidium iodide staining-based flow cytometric analysis; format: functional
MCF7 [7] = assay: Cell cycle arrest in human MCF7 cells assessed as accumulation at G2/M phase after 30 mins by propidium iodide staining-based flow cytometric analysis; format: functional; outline: as §2
A-431 [8] = assay: Reduction in ROS in human A431 cells assessed as decrease in hydrogen peroxide level at 0.1 to 10 ng/ml after 1 hr by DCHFA assay; format: functional, cell-based
Outline: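 A-431 cells were seeded at 10^5 per well and exposed to a range of compound concentrations for 1 h. They were then loaded with DCHFA probe for 30 min in the dark. Fluorescence was read immediately at ex/em 485/528 nm and expressed as arbitrary units per 10^5 cells.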

PtK2 [9] = assay: Induction of morphological changes in Potorous tridactylus PtK2 cells assessed as loss of typical shape after 24 hrs by immunofluorescence microscopy; format: functional, cell-based
Outline: (§3)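 PtK2 cells were grown on coverslips and treated at semi-confluence for 24 h. Fixation was either 3.7% paraformaldehyde followed by 0.1% Triton X-100 for 5 min, or ice-cold methanol/acetone (50:50) for 10 min. ER was stained with anti-GRP94 and tubulin with anti-α-tubulin (primary and Alexa 488 secondary antibodies, 45 min each). Actin was stained with phalloidin-Alexa 594 for 45 min and nuclei with DAPI. Imaging was by fluorescence microscopy.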

PtK2 [10] = assay: Induction of morphological changes in Potorous tridactylus PtK2 cells assessed as lysis of ER and disappearance of actin stress fiber after 24 hrs by immunofluorescence microscopy; format: functional, cell-based; outline: as §3
Saccharomyces cerevisiae = assay: Antimicrobial activity against Saccharomyces cerevisiae assessed as inhibition at 20 ug/6 mm disk after 1 to 2 days by agar diffusion assay; format: functional
Outline: (§4)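 Standard agar diffusion: 6-mm paper disks loaded with 20 µg of compound were placed on inoculated plates. Inhibition-zone diameter (mm) was read after 1 and 2 days of growth.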

Candida albicans = assay: Antimicrobial activity against Candida albicans assessed as inhibition at 20 ug/6 mm disk after 1 to 2 days by agar diffusion assay; format: functional; outline: as §4
Aspergillus niger = assay: Antimicrobial activity against Aspergillus niger assessed as inhibition at 20 ug/6 mm disk after 1 to 2 days by agar diffusion assay; format: functional; outline: as §4
Mycolicibacterium phlei = assay: Antimicrobial activity against Mycobacterium phlei assessed as inhibition at 20 ug/6 mm disk after 1 to 2 days by agar diffusion assay; format: functional; outline: as §4
Micrococcus luteus = assay: Antimicrobial activity against Micrococcus luteus assessed as inhibition at 20 ug/6 mm disk after 1 to 2 days by agar diffusion assay; format: functional; outline: as §4
Staphylococcus aureus = assay: Antimicrobial activity against Staphylococcus aureus assessed as inhibition at 20 ug/6 mm disk after 1 to 2 days by agar diffusion assay; format: functional; outline: as §4
Klebsiella pneumoniae = assay: Antimicrobial activity against Klebsiella pneumoniae assessed as inhibition at 20 ug/6 mm disk after 1 to 2 days by agar diffusion assay; format: functional; outline: as §4
Pseudomonas aeruginosa = assay: Antimicrobial activity against Pseudomonas aeruginosa assessed as inhibition at 20 ug/6 mm disk after 1 to 2 days by agar diffusion assay; format: functional; outline: as §4
Escherichia coli = assay: Antimicrobial activity against Escherichia coli tolC assessed as inhibition at 20 ug/6 mm disk after 1 to 2 days by agar diffusion assay; format: functional; outline: as §4
[11] = Lipophilicity, log K of the compound by HPLC analysis
A-431 [12] = assay: Reduction in ROS in human A431 cells assessed as decrease in hydrogen peroxide level at 1 to 100 ng/ml after 1 hr by DCHFA assay; format: functional, cell-based
Outline: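 A-431 cells (10^5 per well) were treated with a range of compound concentrations for 1 h. They were then loaded with DCHFA probe for 30 min in the dark. Fluorescence (ex 485/em 528 nm) was read immediately and expressed as arbitrary units per 10^5 cells.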

logP [4]	log K [11]	Retention_time	SMILES	pIC50 (MCF7 [1])	pIC50 (A-431 [2])	pIC50 [3]	diameter of the inhibition zone (DIZ) (Saccharomyces cerevisiae)	diameter of the inhibition zone (DIZ) (Candida albicans)	diameter of the inhibition zone (DIZ) (Aspergillus niger)	diameter of the inhibition zone (DIZ) (Mycolicibacterium phlei)	diameter of the inhibition zone (DIZ) (Micrococcus luteus)	diameter of the inhibition zone (DIZ) (Staphylococcus aureus)	diameter of the inhibition zone (DIZ) (Klebsiella pneumoniae)	diameter of the inhibition zone (DIZ) (Pseudomonas aeruginosa)	diameter of the inhibition zone (DIZ) (Escherichia coli)	Activity (A-431 [12])	further results
3.1	-0.03	1.407 min	COc1ccc(N(CC(=O)NCCCSc2ccccc2)C(=O)c2ccccc2)cc1	≤ 4.00	≤ 4.00	≤ 4.00	0 mm	0 mm	0 mm	0 mm	0 mm	0 mm	0 mm	0 mm	0 mm	inactive	
3.7	0.27	2.088 min	COc1ccc(N(CC(=O)NCCC[Se]c2ccccc2)C(=O)/C=C/c2ccccc2)cc1	≤ 4.00	≤ 4.00	≤ 4.00	0 mm	0 mm	0 mm	0 mm	0 mm	0 mm	0 mm	0 mm	0 mm	inactive	

SMILES	logP [4]	log K [11]	Retention_time	pIC50 (MCF7 [1])	pIC50 (A-431 [2])	pIC50 [3]	diameter of the inhibition zone (DIZ) (Saccharomyces cerevisiae)	diameter of the inhibition zone (DIZ) (Candida albicans)	diameter of the inhibition zone (DIZ) (Aspergillus niger)	diameter of the inhibition zone (DIZ) (Mycolicibacterium phlei)	diameter of the inhibition zone (DIZ) (Micrococcus luteus)	diameter of the inhibition zone (DIZ) (Staphylococcus aureus)	diameter of the inhibition zone (DIZ) (Klebsiella pneumoniae)	diameter of the inhibition zone (DIZ) (Pseudomonas aeruginosa)	diameter of the inhibition zone (DIZ) (Escherichia coli)	Activity (A-431 [12])	further results
CC(C)(C)OC(=O)NCC(=O)OCC(=O)NCCC[Te]c1ccccc1	3.83	0.32	2.247 min	6.52	5.00	4.72	0 mm	0 mm	0 mm	14 mm	7 mm	16 mm	15 mm	0 mm	12 mm		Activity (MCF7 [5]): 91.61%; Activity (MCF7 [6]): 4.61%; Activity (MCF7 [7]): 3.78%; Activity (A-431 [8]): Dose-dependent effect; Activity (PtK2 [9]): Active; Activity (PtK2 [10]): Active
